In article PMC5132082 (Clinical Pharmacology in Drug Development, 2016):
Where two headings read alike, the source gives them in different places. Marks after values point to notes of the source that are not given here. Blank lines part the entries; values can stand above or below the compound they belong to.

What was measured:
[1] = format: in vivo, human; conditions: for Tmax median difference (90%CI): Hodges-Lehmann estimate; for AUC0–∞ ratio of geometric means (90%CI) / CL/F ratio of geometric means (90%CI) / Cmax ratio of geometric means (90%CI) / Vz/F ratio of geometric means (90%CI): ANOVA; for t1/2 geometric mean difference: severely renal impaired vs healthy matched
[2] = cited from earlier work
[3] = moderate and severe hepatic impairment; cited from earlier work
[4] = Safety monitoring; format: in vivo, human; conditions: for subjects reporting AEs: single oral 30 mg
Procedure, shortened: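 Subjects were confined from the evening before dosing through the PK sampling period. Monitoring ran throughout the study and covered adverse events, complete physical examinations, vital signs, 12-lead ECGs, clinical laboratory safety tests and prior and concomitant medications. Follow-up safety visit 11‒18 days after dosing.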

[5] = population pharmacokinetic model built in a phase 3 study; cited from earlier work
[6] = format: in vivo, human; conditions: M12
Procedure, shortened: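 Urine collected predose (≤60 min before dosing) and over 0‒8, 8‒24, 24‒48 and 48‒72 h postdose. M12 measured by achiral LC-MS/MS (LLOQ 5 ng/mL). Excreted amount = urine concentration × interval urine volume. Renal clearance = cumulative 72-h urinary M12 divided by plasma AUC0–72. Summarised descriptively by group.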

[7] = cited from earlier work; remark: listed apart in the source
[8] = cited from earlier work; remark: listed apart in the source
[9] = apremilast, mild renal impaired/healthy matched
[10] = apremilast, moderate renal impaired/healthy matched
[11] = apremilast, moderate renal impairment group
[12] = apremilast, severe renal impaired/healthy matched
[13] = apremilast, severe renal impairment vs healthy matched
[14] = apremilast, subjects with severe renal impairment
[15] = healthy subjects, single oral dose
[16] = M12, mild renal impaired/healthy matched
[17] = M12, moderate renal impaired/healthy matched
[18] = M12, severe renal impaired/healthy matched
[19] = M12, subjects with mild renal impairment
[20] = M12, subjects with moderate renal impairment
[21] = M12, subjects with severe renal impairment

Structure (SMILES): CCOc1cc([C@@H](CS(C)(=O)=O)N2C(=O)c3cccc(NC(C)=O)c3C2=O)ccc1OC [apremilast]
Tmax median difference (90%CI) ([1]; apremilast, mild renal impaired vs healthy matched): 0.0 (‐1.00 to 1.00) P > .9999 h | AUC0–∞ ratio of geometric means (90%CI) [1, 9]: 85.9 (65.8–112.0) % | CL/F ratio of geometric means (90%CI) [1, 9]: 116.5 (89.3–151.9) % | Cmax ratio of geometric means (90%CI) [1, 9]: 106.2 (84.7–133.1) % | Vz/F ratio of geometric means (90%CI) [1, 9]: 120.4 (92.2–157.2) % | Tmax median difference (90%CI) ([1]; apremilast, moderate renal impaired vs healthy matched): 1.0 (‐0.50 to 2.50) P = .25 h | AUC0–∞ ratio of geometric means (90%CI) [1, 10]: 122.1 (93.6–159.3) % | CL/F ratio of geometric means (90%CI) [1, 10]: 81.9 (62.8–106.8) % | Cmax ratio of geometric means (90%CI) [1, 10]: 87.5 (69.8–109.7) % | Vz/F ratio of geometric means (90%CI) [1, 10]: 103.2 (79.0–134.8) % | AUC0–∞ higher relative to healthy matched subjects [1, 11]: ≈ 22% | Cmax lower relative to healthy matched subjects [1, 11]: ≈ 13% | Tmax median difference (90%CI) ([1]; apremilast, severe renal impaired vs healthy matched): 0.00 (‐1.5 to 1.5) P > .9999 h | Vz/F ratio of geometric means ([1]; apremilast, severe renal impaired/healthy matched, 90%CI not calculated): 67.35 (NC) % | AUC0–∞ ratio of geometric means (90%CI) [1, 12]: 188.5 (132.5–268.0) % | CL/F ratio of geometric means (90%CI) [1, 12]: 53.10 (37.3–75.4) % | Cmax ratio of geometric means (90%CI) [1, 12]: 141.6 (102.9–194.8) % | VZ/F decreased [1, 13]: ~32.7% | t1/2 prolonged [1, 13]: ≈ 27% | t1/2 geometric mean difference ([1]; apremilast): 2.485 ^d (NC) h | AUC0–∞ higher compared with healthy matched subjects [1, 14]: 88.5% and ≈ 89% | Cmax higher compared with healthy matched subjects [1, 14]: 41.6% | apparent clearance relative to that of healthy matched subjects [1, 14]: ≈ 53% | absolute bioavailability [2, 15]: ≈ 73% | given dose excreted in urine unchanged [2, 15]: ≈ 3% | effect of hepatic impairment on pharmacokinetic profile [3]: largely unaffected | deaths or AEs leading to discontinuation ([4]; both studies): No deaths or AEs leading to discontinuation occurred | overall safety finding ([4]; both studies, single oral 30-mg dose): no unexpected AEs or safety signals | subjects with AEs considered possibly related to study medication or procedures ([4]; healthy matched group of severe study): 2 | subjects reporting AEs ([4]; healthy matched group of severe study (n = 8)): 2 | subjects with AEs suspected to be related to study medication or procedures ([4]; healthy matched groups of mild and moderate study): 3 | subjects reporting AEs ([4]; healthy matched groups of mild and moderate study (n = 16)): 5 | subjects with AEs suspected to be related to study medication or procedures ([4]; mild renal impairment group): 2 | subjects reporting AEs ([4]; mild renal impairment group (n = 8)): 2 | subjects with AEs suspected to be related to study medication or procedures ([4]; moderate renal impairment group): 1 | subjects reporting AEs ([4]; moderate renal impairment group (n = 8)): 2 | subjects with AEs considered possibly related to study medication or procedures ([4]; severe renal impairment group): 3 | subjects reporting AEs ([4]; severe renal impairment group (n = 8)): 4 | disease effect of PsA: slower clearance [5]: ≈ 36%

AUC0–∞ ratio of geometric means (90%CI) [1, 16]: 129.6 (99.5–168.8) % | Cmax ratio of geometric means (90%CI) [1, 16]: 130.8 (91.7–186.6) % | AUC0–∞ ratio of geometric means (90%CI) [1, 17]: 161.4 (122.8–212.3) % | Cmax ratio of geometric means (90%CI) [1, 17]: 116.9 (81.9–166.8) % | Tmax median difference (90%CI) ([1]; M12, severe renal impaired vs healthy matched): 6.25 (2.975–11.0) h | AUC0–∞ ratio of geometric means (90%CI) [1, 18]: 291.7 (204.3–416.4) % | Cmax ratio of geometric means (90%CI) [1, 18]: 142.9 (106.3–192.1) % | t1/2 geometric mean difference ([1]; M12): 10.498 ^d (NC) h | AUC0–∞ higher than in healthy matched subjects [1, 19]: 29.6% | Cmax higher than in healthy matched subjects [1, 19]: 30.8% | AUC0–∞ higher than in healthy matched subjects [1, 20]: 61.4% | Cmax higher than in healthy matched subjects [1, 20]: 16.9% | Tmax delayed compared with healthy matched subjects ([1]; M12, subjects with renal impairment (severe study), P ≤ .05): ≈ 6.25 hours | increase in AUC0–∞ vs healthy matched subjects [1, 21]: 191.7% | increase in Cmax vs healthy matched subjects [1, 21]: 42.9% | geometric mean renal clearance ([6]; healthy subjects matched with subjects with mild renal impairment): 3.67 L/h | geometric mean renal clearance ([6]; healthy subjects matched with subjects with moderate renal impairment): 3.02 L/h | renal clearance decreased ([6]; subjects with mild or moderate renal impairment): ≈ 40% | geometric mean renal clearance ([6]; subjects with mild renal impairment, urine 0-72 h / plasma AUC 0-72 h): 2.35 L/h | geometric mean renal clearance ([6]; subjects with moderate renal impairment): 1.84 L/h
Structure (SMILES): CCOc1cc([C@@H](CS(C)(=O)=O)N2C(=O)c3cccc(NC(C)=O)c3C2=O)ccc1O[C@@H]1O[C@H](C(=O)O)[C@@H](O)[C@H](O)[C@H]1O [M12, O‐desmethyl apremilast glucuronide]
share of the circulating radioactivity ([2]; after a single oral dose of [14C]apremilast): 39% | pharmacological activity [7]: pharmacologically inactive

Structure (SMILES): CCOc1cc(CC(=O)N[C@@H](CC(C)C)c2ccccc2N2CCCCC2)ccc1C(=O)O [repaglinide]
fraction of unchanged drug excreted through urine (fe) ([8]; healthy volunteers): < 0.1% | mean half-life increase ([8]; subjects with severe renal impairment, after 1 week of treatment): ~4 fold
